According to ChEMBL document CHEMBL3352121, “Modulation of Activity Profiles for Largazole-Based HDAC Inhibitors through Alteration of Prodrug Properties” (ACS Med Chem Lett, 2014):
The source made the active and inactive calls. The rule behind the calls is not given here.

Experiments:
[1] = Drug level in tumor of human HCT116 cells xenografted nu/nu mouse treated with 10 mg/kg, po largazole assessed as compound formation by HPLC-MS method; assay type: ADME, organism-based, Neoplasm, HCT-116; parameters: dose 10 mg/kg, route oral; details: in vivo
Histone deacetylase 11 = target: T1, Histone deacetylase 11 (Homo sapiens, UniProt Q96DB2); assay: Inhibition of HDAC11 (unknown origin) incubated for 3 hrs in presence of BSA and in absence of DTT by fluorescence assay
T1 sequence (Q96DB2 whole entry): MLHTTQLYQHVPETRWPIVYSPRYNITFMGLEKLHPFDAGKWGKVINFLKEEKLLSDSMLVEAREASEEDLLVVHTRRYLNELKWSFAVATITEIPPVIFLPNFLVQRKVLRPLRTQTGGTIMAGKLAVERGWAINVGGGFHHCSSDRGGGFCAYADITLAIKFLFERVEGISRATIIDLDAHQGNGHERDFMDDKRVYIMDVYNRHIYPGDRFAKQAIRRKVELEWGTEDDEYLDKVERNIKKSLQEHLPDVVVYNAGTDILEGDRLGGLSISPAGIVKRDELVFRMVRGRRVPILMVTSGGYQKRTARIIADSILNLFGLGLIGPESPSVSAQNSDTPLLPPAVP

[2] = Drug level in human HCT116 cells protein lysate solution treated with 25 ug/mL largazole assessed as compound formation after 30 mins by HPLC-MS method; assay type: ADME, cell-based; details: hct-116, 0.5 h
[3] = Drug level in human HCT116 cells protein lysate solution treated with 25 ug/mL compound 6 assessed as compound formation after 4 hrs by HPLC-MS method; assay type: ADME, cell-based; details: hct-116, 4 h
[4] = Drug level in human HCT116 cells protein lysate solution treated with 25 ug/mL compound 4 assessed as compound formation after 1 hr by HPLC-MS method; assay type: ADME, cell-based; details: hct-116, 1 h
Serum [5] = assay: Drug metabolism in mouse serum treated with largazole assessed as compound formation after 0.25 to 1440 mins by HPLC-MS method; assay type: ADME, cell-free
HCT-116 [6] = assay: In vivo inhibition of HDAC in tumor of human HCT116 cells xenografted nu/nu mouse assessed as increase in histone hyperacetylation at 10 mg/kg, ip after 24 hrs by immunoblotting method; assay type: functional, organism-based; parameters: dose 10 mg/kg
In short: (§1)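 Mice bearing HCT116 xenografts were dosed intraperitoneally at 10 or 50 mg/kg, or orally at 50 mg/kg. Tumors were excised at 4, 12 and 24 h. Histone hyperacetylation in the tumors was assessed by immunoblot, n = 2.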

HCT-116 [7] = assay: In vivo inhibition of HDAC in tumor of human HCT116 cells xenografted nu/nu mouse assessed as increase in histone hyperacetylation at 50 mg/kg, ip after 24 hrs by immunoblotting method; assay type: functional, organism-based; parameters: dose 50 mg/kg; in short: as §1
HCT-116 [8] = assay: In vivo inhibition of HDAC in tumor of human HCT116 cells xenografted nu/nu mouse assessed as increase in histone hyperacetylation at 50 mg/kg, po after 4 to 12 hrs by immunoblotting method; assay type: functional, organism-based; parameters: dose 50 mg/kg; in short: as §1
[9] = target: Histone deacetylase (Homo sapiens) (UniProt Q13547+O15379+Q9UBN7+Q92769+Q9UQL6+Q8WUI4+Q9BY41+Q96DB2+P56524+Q9UKV0+Q969S8); assay: Inhibition of HDAC in human HCT116 cells assessed as increase in histone H3 (Lys9/14) hyperacetylation at 320 pM to 10 uM after 8 to 24 hrs by immunoblotting method; assay type: cell-based; details: HCT-116
In short: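 HCT116 cells were treated across a dose range, then harvested at 8 and 24 h post-treatment. Cellular HDAC inhibition was read as histone H3 (Lys9/14) hyperacetylation by immunoblot.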

[10] = Drug metabolism in human HCT116 cells protein lysate solution assessed as largazole thiol formation at 25 ug/mL after 4 hrs by HPLC-MS method; assay type: ADME, cell-based; details: hct-116, 4 h
Serum [11] = assay: Drug metabolism in mouse serum assessed as largazole thiol formation after 0.25 to 1440 mins by HPLC-MS method; assay type: ADME, cell-free
[12] = Drug metabolism in tumor of human HCT116 cells xenografted nu/nu mouse assessed largazole thiol formation at 50 mg/kg, po by HPLC-MS method; details: in vivo

SMILES | Drug metabolism [1] | IC50 (Histone deacetylase 11) [nM] | Drug metabolism [2] | Drug metabolism [3] | Drug metabolism [4] | Drug metabolism (Serum [5]) | inhibition (HCT-116 [6]) | inhibition (HCT-116 [7]) | inhibition (HCT-116 [8]) | inhibition [9] | Drug metabolism [10] | Drug metabolism (Serum [11]) | Drug metabolism [12]
CC(C)[C@@H]1NC(=O)[C@]2(C)CSC(=N2)c2csc(n2)CNC(=O)C[C@@H](/C=C/CCS)OC1=O [LARGAZOLE THIOL] | metabolite_detected | 3 | metabolite_detected | metabolite_detected | metabolite_detected | metabolite_detected | – | – | – | – | – | – | –
CC(C)[C@@H]1NC(=O)[C@]2(C)CSC(=N2)c2csc(n2)CNC(=O)C[C@@H](/C=C/CCSSC[C@H](NC(=O)OC(C)(C)C)C(=O)O)OC1=O | – | – | – | – | – | – | Active | Active | inactive | Active | metabolite_detected | metabolite_notdetected | metabolite_notdetected
